Consider 22 compounds from ChEMBL document CHEMBL1154753, “N-sulfonylanthranilic acid derivatives as allosteric inhibitors of dengue viral RNA-dependent RNA polymerase” (J Med Chem, 2009).

Test [1] can be described thus: Inhibition of Dengue virus recombinant […] RNA dependent RNA polymerase using […] by SPA. Put shortly: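 Purified recombinant dengue 2 NS5 polymerase at 50 nM, preincubated 1 h at room temperature with compound over a range of concentrations and annealed poly(C)/biotin-oligo G template. Buffer: 50 mM Tris-HCl pH 7.0, 10 mM KCl, 2 mM MgCl2, 2 mM MnCl2, 1 mM β-mercaptoethanol, 0.05% CHAPS. Stopped with EDTA and streptavidin SPA beads, then scintillation counting. Duplicates, average of at least two experiments.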

The next test has as its system Dengue virus. Kind of test: Irreversible inhibition of Dengue virus recombinant […] RNA dependent RNA polymerase under ultraviolet light irradiation.
The nature of test [2]: Inhibition of HCV RNA dependent RNA polymerase. Also on record: species or system Hepacivirus hominis.
For test [3], the target named is T1, DNA polymerase alpha catalytic subunit (Homo sapiens, UniProt P09884).
T1 sequence (P09884 whole entry): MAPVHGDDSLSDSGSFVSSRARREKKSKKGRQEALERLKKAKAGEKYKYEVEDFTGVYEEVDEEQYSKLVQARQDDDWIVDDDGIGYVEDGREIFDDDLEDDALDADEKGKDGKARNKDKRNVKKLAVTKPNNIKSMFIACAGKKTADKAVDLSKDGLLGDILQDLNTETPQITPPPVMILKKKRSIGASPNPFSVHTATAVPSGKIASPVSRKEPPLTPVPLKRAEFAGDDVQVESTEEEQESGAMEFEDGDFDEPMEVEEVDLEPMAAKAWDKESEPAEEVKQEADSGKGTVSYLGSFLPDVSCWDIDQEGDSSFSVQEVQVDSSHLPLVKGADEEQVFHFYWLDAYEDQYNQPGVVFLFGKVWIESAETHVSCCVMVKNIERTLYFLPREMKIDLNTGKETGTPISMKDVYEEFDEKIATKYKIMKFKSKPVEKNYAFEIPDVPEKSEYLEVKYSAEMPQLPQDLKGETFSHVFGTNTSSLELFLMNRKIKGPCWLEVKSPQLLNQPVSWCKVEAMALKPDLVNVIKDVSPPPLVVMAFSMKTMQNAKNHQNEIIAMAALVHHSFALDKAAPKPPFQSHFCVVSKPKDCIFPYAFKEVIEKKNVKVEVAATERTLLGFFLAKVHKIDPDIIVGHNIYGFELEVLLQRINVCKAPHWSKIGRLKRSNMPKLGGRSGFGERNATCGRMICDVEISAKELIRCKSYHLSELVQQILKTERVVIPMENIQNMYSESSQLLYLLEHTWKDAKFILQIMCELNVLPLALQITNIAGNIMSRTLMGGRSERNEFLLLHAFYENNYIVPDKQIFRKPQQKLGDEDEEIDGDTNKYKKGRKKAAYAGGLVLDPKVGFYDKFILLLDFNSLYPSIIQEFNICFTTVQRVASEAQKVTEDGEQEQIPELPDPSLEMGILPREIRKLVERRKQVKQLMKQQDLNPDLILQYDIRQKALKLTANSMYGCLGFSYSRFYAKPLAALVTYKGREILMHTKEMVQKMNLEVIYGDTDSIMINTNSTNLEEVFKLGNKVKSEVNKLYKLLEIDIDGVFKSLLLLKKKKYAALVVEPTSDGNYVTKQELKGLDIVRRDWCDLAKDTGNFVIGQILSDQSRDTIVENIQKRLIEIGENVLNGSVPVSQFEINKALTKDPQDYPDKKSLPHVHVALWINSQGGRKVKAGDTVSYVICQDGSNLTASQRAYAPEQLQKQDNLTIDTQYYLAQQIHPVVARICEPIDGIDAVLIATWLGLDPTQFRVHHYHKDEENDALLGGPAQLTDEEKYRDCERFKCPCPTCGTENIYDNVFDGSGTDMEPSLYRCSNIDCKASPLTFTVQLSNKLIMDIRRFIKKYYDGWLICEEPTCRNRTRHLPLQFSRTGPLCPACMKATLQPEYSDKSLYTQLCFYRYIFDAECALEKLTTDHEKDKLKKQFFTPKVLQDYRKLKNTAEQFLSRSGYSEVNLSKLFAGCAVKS
Kind of test: Inhibition of human DNA polymerase alpha.

The target of a further test is DNA polymerase beta (Homo sapiens, UniProt P06746). Kind of test: Inhibition of human DNA polymerase beta.

As a reminder, the IC50 is the concentration at which inhibition is half-maximal.

Each structure is given as a SMILES string. Calls of active or inactive are those of the source. The calls are words filed in the database; no cut-off is given here. A value given as a limit tells only on which side of the number the result lay.

Turning to `O=C(Nc1cccc(Cn2cc(-c3cccc(S(=O)(=O)Nc4ccccc4C(=O)O)c3)cn2)c1)c1ccc(C(=O)c2ccccc2)cc1`, the IC50 in test [1] was 1.5 µM. The result in the test on Dengue virus was Active.

On to `NC(=O)c1ccccc1NS(=O)(=O)c1cccc(-c2cnn(Cc3ccccc3)c2)c1`, for which the concentration for half-maximal inhibition (IC50) in test [1] is over 20 µM. In the case of `O=C(O)c1c(Cl)cccc1NS(=O)(=O)c1cccc(-c2cnn(Cc3ccccc3)c2)c1`, the half-maximal inhibitory concentration (IC50) in test [1] was over 20 µM. Still for that read-out and setting: the figure for `COc1cc(NS(=O)(=O)c2cccc(-c3cnn(Cc4ccccc4)c3)c2)c(C(=O)O)cc1OC` is over 20 µM; for `O=C(O)c1ccccc1NS(=O)(=O)c1cccc(-c2cnn(Cc3ccc4ccccc4c3)c2)c1` it is 0.37 µM; for `COc1ccc(C(=O)O)c(NS(=O)(=O)c2cccc(-c3cnn(Cc4ccccc4)c3)c2)c1` it is 9.99 µM.

For the compound `O=C(O)c1ccccc1NS(=O)(=O)c1cccc(-c2cnn(CCN3CCOCC3)c2)c1`, in test [1], the IC50 was over 20 µM. `O=C(O)c1ccc(NS(=O)(=O)c2cccc(-c3cnn(Cc4ccccc4)c3)c2)cc1`: the concentration for half-maximal inhibition (IC50) in test [1] is over 20 µM. `O=C(O)c1ccccc1NS(=O)(=O)c1cccc(-c2cnn(Cc3ccccc3)c2)c1`: the IC50 in test [1] was 0.7 µM; in test [2] it was over 20 µM; in test [3], over 20 µM; at DNA polymerase beta it was over 20 µM.

For `CC(C)Cn1cc(-c2cccc(S(=O)(=O)Nc3ccccc3C(=O)O)c2)cn1`, the 50% inhibitory concentration (IC50) in test [1] is over 20 µM.

For the compound `O=C(O)c1ccccc1NS(=O)(=O)c1cccc(-c2cn[nH]c2)c1`, the concentration for half-maximal inhibition (IC50) in test [1] was over 20 µM. Regarding `O=C(O)c1ccc(F)cc1NS(=O)(=O)c1cccc(-c2cnn(Cc3ccccc3)c2)c1`, the half-maximal inhibitory concentration (IC50) in test [1] was 0.37 µM; in test [2] it was over 20 µM; in test [3], over 20 µM; at DNA polymerase beta, over 20 µM. For the compound `Cn1cc(-c2cccc(S(=O)(=O)Nc3ccccc3C(=O)O)c2)cn1`, the concentration for half-maximal inhibition (IC50) in test [1] was over 20 µM. With `CC(C)CCn1cc(-c2cccc(S(=O)(=O)Nc3ccccc3C(=O)O)c2)cn1`, in test [1], the IC50 worked out at 6.77 µM. On the same count and under the same terms, the figure for `O=C(O)c1cccc(Cl)c1NS(=O)(=O)c1cccc(-c2cnn(Cc3ccccc3)c2)c1` is 18 µM; for `O=S(=O)(Nc1ccccc1)c1cccc(-c2cnn(Cc3ccccc3)c2)c1` it is over 20 µM; for `CC1=NN(c2cccc(S(=O)(=O)Nc3ccccc3C(=O)O)c2)C(=O)C1` it is 7.2 µM.

Take `O=C(O)c1ccc(Cl)cc1NS(=O)(=O)c1cccc(-c2cnn(Cc3ccccc3)c2)c1`: in test [1], the IC50 turned out to be 0.77 µM. The same measure, in the same setting: the figure for `O=C(O)c1cccc(NS(=O)(=O)c2cccc(-c3cnn(Cc4ccccc4)c3)c2)c1` is over 20 µM; for `COC(=O)c1ccccc1NS(=O)(=O)c1cccc(-c2cnn(Cc3ccccc3)c2)c1` it is over 20 µM. The same measure, in the same setting: the figure for `O=C(O)c1cc(Cl)ccc1NS(=O)(=O)c1cccc(-c2cnn(Cc3ccccc3)c2)c1` is 2.56 µM.

For the compound `O=C(O)c1ccc(F)cc1NS(=O)(=O)c1cccc(-c2cnn(Cc3ccc4ccccc4c3)c2)c1`, the half-inhibitory concentration (IC50) in test [1] is 0.26 µM; in test [2], over 20 µM; in test [3] it was over 20 µM; on DNA polymerase beta, over 20 µM.
